Compounds with a hit are over-represented: about 2.1% of the library has one in this group of screens.
STAT1 inh: inhibitors of IFN-gamma induced STAT1 signaling; inhibition, % at 5.5 µM; AID 920; 200,000 tested, 0.35% active; NIH 3T3 STAT1-luciferase reporter, luminescence;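 active means inhibition above a set limit, the mean inhibition across all tested compounds plus 3 SD, cut at about 34% in these data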;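 further: 0% = IFN-gamma with DMSO and 100% = IFN-gamma with 300 µM nifuroxazide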
STAT3 inh: inhibitors of IL-6 induced STAT3 signaling; U3A cells, IL-6 STAT3-luciferase reporter, luminescence; host cell line lacks STAT1; inhibition, % at 5.5 µM; 190,000 tested, 0.89% active; AID 862;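 active means inhibition above the mean inhibition across all screened compounds plus 3 SD, cut at about 44% in these data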;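 further: 0% = DMSO only wells and 100% = 100 µM nifuroxazide control wells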
L929 necroptosis: L929 zVAD cell death inhibition. 220,000 tested, 0.38% active. viability rescue, % at 10 µM. AID 1377. L929 zVAD necroptosis rescue, ATP luminescence, 24 h; with zVAD 60 µM;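 active means activation, scaled between plate controls, above about 75%, limit read from the data; inactive means activation under that limit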;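 further: 0% = zVAD with DMSO and 100% = DMSO alone without zVAD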
STAT3 act: increases IL-6 driven STAT3 reporter signal | AID 871 | U3A cells, IL-6 STAT3-luciferase reporter, luminescence; 100% = signal with IL-6 EC80 alone | 190,000 tested, 0.91% active | activation (% of control), % at 5.6 µM;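 active means activation above the screen-wide mean of compound activation plus 3 SD, cut at about 130% in these data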;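 further: 0% = background luminescence of wells with medium and substrate only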
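System – human U3A cells carrying STAT3-luciferase construct · Probe or stimulus – Interleukin-6, 33 ng/mL · Schedule – compound 1 h, then IL-6 6 h at 37 °C · Signal – luminescence from STAT3-driven luciferase reporter · Evaluation – percent of IL-6-only median luminescence · Benchmarks – IL-6-only high control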
TNF necrop inh: TNF-alpha cell death inhibition in Jurkat FADD-/- cells; Jurkat FADD-/- TNF necroptosis rescue, ATP luminescence, 24 h; 0 = TNF only, 100 = no-TNF cells; activation (protection from cell death), % at 10 µM; 220,000 tested, 0.068% active; AID 463075;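 active means activation, meaning protection from cell death, of at least 50% relative to plate controls; inactive means activation below 50%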;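 further: necroptosis triggered by 40 ng/mL TNF-alpha added together with compound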
Numbers without * were called inactive; / = not tested or not shown.

SMILES | STAT1 inh | STAT3 inh | L929 necroptosis | STAT3 act | TNF necrop inh
Cc1ccc(C(=O)c2coc3ccc(O)c(CN4CCN(C)CC4)c23)cc1 | 0.7 | 6.6 | 0.5 | 96.4 | -3.1
O=C(Cc1ccccc1)Nc1ccc(NC(=O)C2CCCCC2)nc1 | -0.8 | 1.6 | 16.4 | 100.0 | 2.9
O=C(NC(=S)N1CCCc2ccccc21)c1ccc(Br)cc1 | 2.3 | -46.2 | 0.7 | 133.2* | 0.9
CCOC(=O)N1CCC(N2CCCC(C(=O)c3ccc4cc(OC)ccc4c3)C2)CC1 (centres undefined) | 0.0 | 3.3 | 0.7 | 102.3 | 0.6
Cc1cc(C(=O)CN2C(=O)c3cccc(N)c3C2=O)c(C)n1Cc1cccs1 | -50.9 | -43.3 | 0.2 | 134.0* | -0.9
O=C(CSCc1ccc(F)cc1)NC1CCCC1 | -13.0 | 9.5 | -0.1 | 93.8 | 19.5
Cc1ccc(Nc2nc(=O)c3cccnc3s2)cc1 | -40.7 | -46.6 | 0.2 | 143.8* | -1.2
N#CC(C#N)=C1C=CC=CN1/C(=C\c1ccco1)C(=O)c1ccc(Br)cc1 | -9.8 | -2.1 | -2.1 | 102.5 | 61.9*
CC(NC(=O)C1CCCO1)c1ccccc1 (centres undefined) | -3.2 | 0.9 | 0.0 | 106.0 | 1.5
COCCNS(=O)(=O)c1ccc(SC)cc1 | 5.8 | 1.8 | 0.3 | 101.9 | 50.2*
COCCCN(CCCN)Cc1ccco1 | 1.1 | 4.3 | 0.2 | 92.3 | 1.0
O=[N+]([O-])c1ccc(Nc2ccccc2)nc1 | -7.8 | 4.5 | 24.2 | 94.2 | 90.2*
Cc1cc(C(=O)Nc2cccc(C(=O)O)c2)oc1C | 55.1* | 87.3* | 1.5 | 30.5 | -1.9
COc1cccc(C(=O)/C=C/Nc2ccc(NC(C)=O)cc2)c1 | -40.6 | 1.1 | 0.3 | 99.2 | -0.4
Cc1ccc2cc(C=O)c(N(C)C)nc2c1 | 1.7 | -37.6 | 0.1 | 134.3* | 1.2
Cc1nn(-c2ccccc2)c2c1C(c1ccccc1)C(C#N)=C(N)O2 (centres undefined) | 3.9 | -22.3 | 0.1 | 122.4 | -0.7
CC(=O)c1ccc(N2CCN(C(=S)Nc3cccc(F)c3)CC2)cc1 | -15.9 | 15.6 | -0.3 | 87.9 | -3.6
CN(C)/C=C/c1onc(-c2ccccc2Cl)c1C#N | -11.2 | 1.8 | -0.3 | 101.5 | 1.3
CC(=O)Nc1ccc(-c2csc(Nc3cc(C)ccn3)n2)cc1 | -44.1 | 24.1 | 9.2 | 87.5 | -1.0
O=C1CCNc2cc3ccccc3cc21 | -0.6 | -40.0 | 0.7 | 137.1* | -3.8
COc1cccc2cc(-c3nc(-c4cccs4)cs3)c(=O)oc12 | -36.9 | -4.7 | 2.4 | 104.6 | -0.3
COc1cc(/C=C(\C#N)c2nc3ccccc3[nH]2)c([N+](=O)[O-])cc1OCc1ccccc1 | -4.8 | -36.1 | -0.2 | 136.6* | -8.6
O=C(NNc1ccnc2cc(Cl)ccc12)C1CCCCC1 | 35.9* | 76.5* | -0.4 | 38.8 | -6.0
CC(=O)c1c(C)[nH]c(C(=O)OCCOc2ccccc2)c1C | 50.1* | 84.4* | 1.9 | 31.1 | 0.1
CN(C)c1ccc(N/C=C/C(=O)C(C)(C)C)cc1 | -13.4 | 11.5 | -0.9 | 94.9 | -0.4
SMILES | STAT1 inh | STAT3 inh | L929 necroptosis | STAT3 act | TNF necrop inh
CCOC(=O)c1cnc(Nc2nc3ccccc3o2)nc1C | 45.0* | 96.3* | -2.8 | 20.6 | -13.1
c1ccc(-c2cn3nc4c(nc3n2)CCCC4)cc1 | 52.7* | 87.3* | 0.1 | 27.8 | -4.5
Cc1ccc2nc(NC(=O)c3ccccn3)sc2c1 | 89.0* | 98.2* | -0.6 | 15.2 | -3.2
COc1ccc(C2CC(=O)Oc3c2c(=O)n(C)c2ccccc32)c(OC)c1OC (centres undefined) | 3.9 | 7.2 | 1.2 | 101.1 | 0.6
Fc1ccccc1Cc1noc(CN2CCN(C/C=C/c3ccccc3)CC2)n1 | -3.1 | 7.8 | -0.3 | 103.5 | 2.5
c1ccc2c(N3CCCCC3)nnc(N3CCCCC3)c2c1 | -4.3 | 7.6 | -0.8 | 98.4 | 78.3*
COc1ccc(-c2cn3ccccc3n2)cc1OC | -32.5 | -82.4 | 14.1 | 173.3* | -6.7
O=C(CCc1nc2ccccc2[nH]1)NCc1ccc2c(c1)OCO2 | 2.5 | -0.3 | / | 100.2 | 1.5
COc1cc(NC(=O)c2cccs2)c(C(=O)OCC(=O)c2cc(C)n(-c3ccc(F)cc3)c2C)cc1OC | -1.1 | 1.0 | 0.9 | 99.1 | 4.7
Cc1cccc(Nc2ncnc3c2cnn3C)c1 | -8.4 | 16.0 | 61.6 | 89.8 | 2.5
COc1ccc(C2C(C(C)=O)=C(O)C(=O)N2c2ccc(Br)cn2)cc1 (centres undefined) | -8.9 | -36.2 | 0.3 | 133.6* | -2.5
Fc1ccccc1C1c2[nH]c3ccccc3c2CCN1Cc1cccn1-c1ncccn1 (centres undefined) | -10.6 | -31.7 | -1.3 | 132.8 | 0.5
Cc1cccc2cc(/C=N/NC(=O)c3ccccc3O)c(Cl)nc12 | -8.4 | 11.3 | 0.7 | 92.7 | 2.0
CCOc1ccc(-c2cn3ccccc3n2)cc1 | 53.4* | 89.0* | 0.2 | 29.0 | -2.0
CCOC(=O)N=Nc1c2ccccc2c2nc3no[nH]c3nc12 | 88.7* | 67.5* | -3.9 | 46.1 | -14.4
Cc1cc2[nH]c3c(c[n+](C)c4ccccc34)c2cc1C | -133.3 | -53.3 | -4.7 | 150.8* | -16.0
c1ccc2nc(-c3nc4ccccc4o3)ccc2c1 | 38.0* | 80.3* | 2.9 | 35.7 | -8.2
Cn1cc(CNCc2cn[nH]c2-c2ccc(F)cc2)c(-c2ccc3c(c2)OCCO3)n1 | 7.5 | 12.2 | 0.9 | 94.2 | 3.3
CC(C)CCNC(=O)c1ccc2c(c1)ncn2C1CCCC1 | -24.1 | 4.6 | 20.2 | 101.4 | 1.9
CCC(CC)c1nnc(NC(=O)c2ccc3ccccc3n2)s1 | -57.4 | -60.5 | -0.2 | 151.8* | -0.6
Cc1cc(C(=O)CSc2nc3ccccc3c(=O)n2C)c(C)n1CC1CCCO1 (centres undefined) | 38.2* | 81.5* | -0.6 | 31.9 | -14.6
O=C(CSC(=S)N1CCOCC1)N1N=CCC1c1ccccc1 (centres undefined) | -5.6 | -0.5 | 0.5 | 105.8 | 50.4*
CCn1c(SCC(=O)Nc2cc(C)ccc2C)nc2c(c1=O)SC(C)C2 (centres undefined) | 4.4 | -4.5 | -0.8 | 103.8 | 1.7
S=c1[nH]c2ccccc2o1 | 5.5 | -38.5 | 0.2 | 133.3* | -0.6
O=C(Nc1nccs1)C(=O)c1c[nH]c2ccccc12 | -35.8 | -32.8 | 0.4 | 136.3* | 2.8
Cc1cnc(NC(=O)CCCSc2nc3ccccc3s2)s1 | 1.1 | -31.2 | 0.0 | 135.3* | -0.3
O=[N+]([O-])c1ccc(Nc2cccc(F)c2)nc1 | 3.9 | 9.8 | 2.9 | 93.5 | 70.5*
O=C(Nc1ccccc1C(=O)O)c1ccc(Cl)c(S(=O)(=O)N2CCOCC2)c1 | 51.3* | 19.2 | 1.4 | 88.1 | -2.8

Assay outcomes (PubChem)
